Results on two compounds are retold here after ChEMBL document CHEMBL5712905, “H3K27M induces defective chromatin spread of PRC2-mediated repressive H3K27me2/me3 and is essential for glioma tumorigenesis” (2019).

The source made the active and inactive calls. The rule behind the calls is not given here.

The subject of test [1] is BT-245. In words: Growth inhibition of K27M knock-out human BT-245 cells at 0.5 to 10 uM after 7 days by Alamar blue assay. Particulars: dose 0.5-10 µM, time 7.0 day. The format is functional, cell-based. In a few lines: (§1)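 Tumor-derived cells were grown in NS-A proliferation medium with bFGF (10 ng/mL), rhEGF (20 ng/mL) and heparin on poly-L-ornithine/laminin coating. They were plated at 7000 cells/well and exposed to EZH2 inhibitor (0.5–10 uM) or DMSO vehicle for 7 days, with media changed every 3 days. Alamar blue was added on day 7 for 6 h and absorbance read at 570 and 600 nm. Percent difference versus untreated growth control was derived from an extinction-coefficient formula; values are the mean of three replicates ± SEM.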
(In general: The colour change of resazurin is a common sign of viable cells or microbes.)

Test [2] relates to BT-245. The experiment in a line: Growth inhibition of human BT-245 cells expressing mutant K27M at 0.5 to 10 uM after 7 days by Alamar blue assay. It is filed as functional, cell-based. The conditions noted are these: dose 0.5-10 µM, time 7.0 day. The essentials:
as §1

For test [3], the system named is BT-245. The experiment in a line: Growth inhibition of human BT-245 cells expressing mutant K27M at 2.5 uM assessed as normalized cell index after 7 days by Alamar blue assay relative to control. The conditions noted are these: time 7 day. The format is functional. The essentials: as §1
In test [4] the test system is BT-245. In words: Growth inhibition of human BT-245 cells expressing mutant K27M at 1.5 uM assessed as normalized cell index after 7 days by Alamar blue assay relative to control. It is filed as functional. The conditions noted are these: time 7 day. In a few lines:
as §1

The test system of test [5] is BT-245. In words: Growth inhibition of human BT-245 cells expressing mutant K27M at 3 uM assessed as normalized cell index after 7 days by Alamar blue assay relative to control. The format is functional. Particulars: time 7 day. The essentials: as §1
The target in test [6] is Histone-lysine N-methyltransferase EZH2 (Homo sapiens) (UniProt Q15910). The experiment in a line: Inhibition of EZH2 in human BT-245 cells expressing mutant K27M assessed as decrease in H3K27me2 deposition by western blot method. It is filed as cell-based. In general terms: In western blotting, separated proteins are transferred to a membrane and probed.
Test [7] has the same target. The experiment in a line: Inhibition of EZH2 in human G477 cells assessed as decrease in H3K27me2 deposition by western blot method. It is filed as cell-based.
For test [8] the target is unchanged. The experiment in a line: Inhibition of EZH2 in human BT-245 cells expressing mutant K27M assessed as decrease in H3K27me3 deposition by western blot method. It is filed as cell-based.
For test [9] the target is unchanged. The experiment in a line: Inhibition of EZH2 in human G477 cells assessed as decrease in H3K27me3 deposition by western blot method. The format is cell-based.
Test [10] has as its system BT-245. In words: Growth inhibition of K27M knock-out human BT-245 cells at 10 uM assessed as normalized cell index after 7 days by Alamar blue assay relative to control. The format is functional. The conditions noted are these: time 7 day. The essentials:
as §1

In test [11] the test system is BT-245. The experiment in a line: Growth inhibition of K27M knock-out human BT-245 cells at 8 uM assessed as normalized cell index after 7 days by Alamar blue assay relative to control. Particulars: time 7 day. It is filed as functional. In a few lines: as §1
Test [12] deals with BT-245. The experiment in a line: Growth inhibition of K27M knock-out human BT-245 cells at 7 uM assessed as normalized cell index after 7 days by Alamar blue assay relative to control. It is filed as functional. Particulars: time 7 day. The essentials:
as §1

The test system of test [13] is BT-245. In words: Growth inhibition of K27M knock-out human BT-245 cells at 5 uM assessed as normalized cell index after 7 days by Alamar blue assay relative to control. It is filed as functional. Particulars: time 7 day. The essentials: as §1
Test [14] concerns BT-245. In words: Growth inhibition of K27M knock-out human BT-245 cells at 4 uM assessed as normalized cell index after 7 days by Alamar blue assay relative to control. Particulars: time 7 day. It is filed as functional. In a few lines:
as §1

The test system of test [15] is BT-245. The experiment in a line: Growth inhibition of K27M knock-out human BT-245 cells at 3.5 uM assessed as normalized cell index after 7 days by Alamar blue assay relative to control. It is filed as functional. The conditions noted are these: time 7 day. In a few lines:
as §1

For test [16], the system named is BT-245. The experiment in a line: Growth inhibition of K27M knock-out human BT-245 cells at 3 uM assessed as normalized cell index after 7 days by Alamar blue assay relative to control. The format is functional. The conditions noted are these: time 7 day. In a few lines: as §1
Test [17] has as its system BT-245. In words: Growth inhibition of K27M knock-out human BT-245 cells at 2.5 uM assessed as normalized cell index after 7 days by Alamar blue assay relative to control. The conditions noted are these: time 7 day. The format is functional. In a few lines:
as §1

The test system of test [18] is BT-245. In words: Growth inhibition of K27M knock-out human BT-245 cells at 1.5 uM assessed as normalized cell index after 7 days by Alamar blue assay relative to control. It is filed as functional. Particulars: time 7 day. In a few lines: as §1
Test [19] has as its system BT-245. The experiment in a line: Growth inhibition of human BT-245 cells expressing mutant K27M at 10 uM assessed as normalized cell index after 7 days by Alamar blue assay relative to control. It is filed as functional. Particulars: time 7 day. The essentials: as §1
The test system of test [20] is BT-245. The experiment in a line: Growth inhibition of human BT-245 cells expressing mutant K27M at 7 uM assessed as normalized cell index after 7 days by Alamar blue assay relative to control. The format is functional. Particulars: time 7 day. The essentials: as §1
Test [21] deals with BT-245. The experiment in a line: Growth inhibition of human BT-245 cells expressing mutant K27M at 5 uM assessed as normalized cell index after 7 days by Alamar blue assay relative to control. The conditions noted are these: time 7 day. The format is functional. In a few lines:
as §1

Test [22] deals with BT-245. In words: Growth inhibition of human BT-245 cells expressing mutant K27M at 4 uM assessed as normalized cell index after 7 days by Alamar blue assay relative to control. The format is functional. Particulars: time 7 day. The essentials:
as §1

The test system of test [23] is BT-245. In words: Growth inhibition of human BT-245 cells expressing mutant K27M at 3.5 uM assessed as normalized cell index after 7 days by Alamar blue assay relative to control. The format is functional. The conditions noted are these: time 7 day. The essentials:
as §1

Histone-lysine N-methyltransferase EZH2 (Homo sapiens), sequence (Q15910 whole entry, looked up): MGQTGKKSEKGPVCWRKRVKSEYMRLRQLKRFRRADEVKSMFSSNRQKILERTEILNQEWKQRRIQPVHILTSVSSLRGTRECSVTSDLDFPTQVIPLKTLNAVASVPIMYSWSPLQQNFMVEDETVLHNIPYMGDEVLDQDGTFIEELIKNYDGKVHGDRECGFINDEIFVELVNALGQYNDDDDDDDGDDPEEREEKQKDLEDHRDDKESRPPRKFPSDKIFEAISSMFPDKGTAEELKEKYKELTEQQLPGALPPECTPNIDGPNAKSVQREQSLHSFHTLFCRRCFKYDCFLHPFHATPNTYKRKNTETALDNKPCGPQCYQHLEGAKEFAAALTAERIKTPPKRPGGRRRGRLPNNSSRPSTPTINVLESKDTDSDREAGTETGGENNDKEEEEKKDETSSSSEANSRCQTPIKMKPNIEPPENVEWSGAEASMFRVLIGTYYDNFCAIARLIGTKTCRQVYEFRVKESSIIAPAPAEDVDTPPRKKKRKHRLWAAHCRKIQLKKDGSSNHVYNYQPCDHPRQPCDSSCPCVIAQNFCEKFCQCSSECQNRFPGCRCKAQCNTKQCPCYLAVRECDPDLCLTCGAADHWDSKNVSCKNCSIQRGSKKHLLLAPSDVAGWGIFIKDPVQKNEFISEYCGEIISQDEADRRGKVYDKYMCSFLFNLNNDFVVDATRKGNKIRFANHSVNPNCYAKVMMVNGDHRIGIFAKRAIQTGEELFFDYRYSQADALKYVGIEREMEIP

In the case of `CCCc1cc(C)[nH]c(=O)c1CNC(=O)c1cc(-c2ccnc(N3CCN(C)CC3)c2)cc2c1cnn2C(C)C`, the outcome with BT-245 [1] and in the test with BT-245 [2] was Active.
Consider `CCCc1cc(C)[nH]c(=O)c1CNC(=O)c1cc(-c2ccc(N3CCN(C(C)C)CC3)nc2)cc2c1cnn2C(C)C`, for which the Activity_index in the test with BT-245 [3] is 96%; in the test on BT-245 [4], 93.5%; with BT-245 [5], 93.39%; in the test on BT-245 [10], 50.02%; in the test on BT-245 [11] it was 63.65%; with BT-245 [12], 106.11%. Also, the Activity_index turned out to be 108.08% in the test with BT-245 [13]; 109.66% with BT-245 [14]; 97.97% with BT-245 [15]; 112.32% with BT-245 [16]; 106.57% with BT-245 [17]; 107.71% in the test on BT-245 [18]. Also, the Activity_index in the test on BT-245 [19] is reported as 27.95%; in the test with BT-245 [20], 25.18%; with BT-245 [21], 73.66%; with BT-245 [22] it was 85.7%; in the test on BT-245 [23] it was 92.89%. Moreover, the inhibition entry in [6], in test [7], in [8] and in test [9] was “Active” in each case.
